Measurements reported in ChEMBL document CHEMBL3865834, “Dihydrobenzofuran Neolignanamides: Laccase-Mediated Biomimetic Synthesis and Antiproliferative Activity” (J Nat Prod, 2016).

What was measured:
[1] = Growth inhibition of human PC3 cells measured after 72 hrs by MTT assay; assay type: functional; settings: PC-3, 72 h
In short: (§1)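 Cells plated at (2.5−3.0) × 10^3 per 0.33 cm2, treated after 24 h with 0.01−100 μM (final) for 3 days at 37 °C, 5% CO2; controls got 0.5−1% DMSO. MTT read at 570 nm, 6−8 wells per value.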

[2] = Growth inhibition of human MCF7 cells measured after 72 hrs by MTT assay; assay type: functional; settings: MCF7, 72 h; in short: as §1
[3] = Growth inhibition of human Caco2 cells measured after 72 hrs by MTT assay; assay type: functional; settings: Caco-2, 72 h; in short: as §1
[4] = Lipophilicity of the compound assessed as capacity factor by HPLC analysis; assay type: physicochemical
In short: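 Reversed-phase C18 HPLC (4.6 × 250 mm, 5 μm), 1 mL/min, acidified acetonitrile gradient 20→80% B over 30 min, diode-array detection. Capacity factor K = (tR − t0)/t0, where t0 is the retention time of the AA standard.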

Caco-2 [5] = assay: Induction of apoptosis in human Caco2 cells assessed as early apoptotic cells at 100 uM measured after 24 hrs by Alexa Fluor 488 Annexin V/propidium iodide staining-based flow cytometry (reference value: 3.9%); assay type: functional
Caco-2 [6] = assay: Induction of apoptosis in human Caco2 cells assessed as late apoptotic cells at 100 uM measured after 24 hrs by Alexa Fluor 488 Annexin V/propidium iodide staining-based flow cytometry (reference value: 1.8%); assay type: functional
Caco-2 [7] = assay: Induction of apoptosis in human Caco2 cells assessed as necrotic cells at 100 uM measured after 24 hrs by Alexa Fluor 488 Annexin V/propidium iodide staining-based flow cytometry (reference value: […]); assay type: functional
[8] = Cell cycle arrest in human Caco2 cells assessed as accumulation at G2-phase at 100 uM measured after 24 to 36 hrs by propidium iodide staining-based flow cytometry (reference value: 28%); assay type: functional; settings: Caco-2
In short: (§2)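 Caco-2 cells grown in six-well plates, treated 24–36 h, compared with vehicle-treated cells. Harvested by trypsinization, PBS-washed, fixed in 70% ethanol at 4 °C for at least 30 min. Then RNase A for 1 h at 37 °C, propidium iodide (final 50 μg/mL) for 1 h at 37 °C, and analysed by flow cytometry. Means of three independent experiments.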

[9] = Cell cycle arrest in human Caco2 cells assessed as accumulation at S-phase at 100 uM measured after 24 to 36 hrs by propidium iodide staining-based flow cytometry (reference value: 18 to 19.5%); assay type: functional; settings: Caco-2; in short: as §2
[10] = Cell cycle arrest in human Caco2 cells assessed as accumulation at sub-G1 phase at 100 uM measured after 24 to 36 hrs by propidium iodide staining-based flow cytometry; assay type: functional; settings: Caco-2; in short: as §2
[11] = Cell cycle arrest in human Caco2 cells assessed as accumulation at G0/G1 phase at 100 uM measured after 24 to 36 hrs by propidium iodide staining-based flow cytometry (reference value: 51.1%); assay type: functional; settings: Caco-2; in short: as §2
Caco-2 [12] = assay: Induction of apoptosis in human Caco2 cells assessed as viable cells at 100 uM measured after 24 hrs by Alexa Fluor 488 Annexin V/propidium iodide staining-based flow cytometry (reference value: 95.1%); assay type: functional; settings: Caco-2, 24 h, read-out: Activity

Structure (SMILES)	GI50 [1]	GI50 [2]	GI50 [3]	K [4]	other results
O=C(/C=C/c1ccc2c(c1)[C@@H](C(=O)NCCc1ccc(O)cc1)[C@H](c1ccc(O)cc1)O2)NCCc1ccc(O)cc1 (racemic)	26 µM	33.2 µM	28.9 µM	5.2	
Cc1ccc(CNC(=O)/C=C/c2cc(O)c3c(c2)[C@@H](C(=O)NCc2ccc(C)cc2)[C@H](c2ccc(O)c(O)c2)O3)cc1 (racemic)				7.89	
COc1cc(CNC(=O)/C=C/c2cc(O)c3c(c2)[C@@H](C(=O)NCc2cc(OC)c(OC)c(OC)c2)[C@H](c2ccc(O)c(O)c2)O3)cc(OC)c1OC (racemic)				5.69	
COc1cc([C@@H]2Oc3c(OC)cc(/C=C/C(=O)NCc4cc(OC)c(OC)c(OC)c4)cc3[C@H]2C(=O)NCc2cc(OC)c(OC)c(OC)c2)ccc1O (racemic)				6.32	
COc1cc([C@@H]2Oc3c(OC)cc(/C=C/C(=O)NCCc4ccc(O)cc4)cc3[C@H]2C(=O)NCCc2ccc(O)cc2)ccc1O (racemic) [GROSSAMIDE]	21 µM	24 µM	> 100 µM	2.32	
O=c1[nH]cc(F)c(=O)[nH]1 [FLUOROURACIL]	4.1 to 6.3 µM	3.6 to 3.8 µM	3.3 to 4.2 µM		Activity (Caco-2 [5]): 56.2%; Activity (Caco-2 [6]): 5.3%; Activity (Caco-2 [7]): 0.3%; Activity [8]: 1.9%; Activity [9]: 37.5 to 39.8%; Activity [10]: 10.4%; Activity [11]: 50.1%; viability at 100 µM (Caco-2 [12]): 36.8%
O=C(/C=C/c1cc(O)c2c(c1)[C@@H](C(=O)NCCc1ccc(O)cc1)[C@H](c1ccc(O)c(O)c1)O2)NCCc1ccc(O)cc1 (racemic)	66 µM	39.7 µM	> 10 µM	0.56	
Cc1ccc(CNC(=O)/C=C/c2ccc3c(c2)[C@@H](C(=O)NCc2ccc(C)cc2)[C@H](c2ccc(O)cc2)O3)cc1 (racemic)				8.36	
COc1cc([C@@H]2Oc3c(OC)cc(/C=C/C(=O)NCc4ccc(C)cc4)cc3[C@H]2C(=O)NCc2ccc(C)cc2)ccc1O (racemic)				8.45	
COc1cc(CNC(=O)/C=C/c2ccc3c(c2)[C@@H](C(=O)NCc2cc(OC)c(OC)c(OC)c2)[C@H](c2ccc(O)cc2)O3)cc(OC)c1OC (racemic)				6.35	
